Measured values taken from ChEMBL document CHEMBL4052825, “Identification of Novel Coumestan Derivatives as Polyketide Synthase 13 Inhibitors against Mycobacterium tuberculosis” (J Med Chem, 2018).
Values after ≈ are worked out from the molar mass of the structure shown. Active and inactive are the calls of the source. No cut-off for these calls is given here.

Legend:
[1] = system: Mycobacterium tuberculosis H37Rv; test: Inhibition of PKS13 in Mycobacterium tuberculosis H37Rv assessed as reduction in bacterial growth after […] by MABA
[2] = Selectivity index, ratio of IC50 for African green monkey Vero cells to MIC=<90 for Mycobacterium tuberculosis H37Rv; type: toxicity; details: read-out: Selectivity Index
Summary of the method: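 Vero (African green monkey kidney) cytotoxicity IC50 by MABA, divided by the MABA MIC against M. tuberculosis H37Rv to give SI = IC50/MIC.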

[3] = system: Mycobacterium tuberculosis; test: Antitubercular activity against Mycobacterium tuberculosis H37Rv infected in Balb/C mouse assessed as reduction in bacterial growth in mouse serum at 100 mg/kg, po administered via gavage after 30 to 120 mins by MABA; type: functional, organism-based
Summary of the method: (§1)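 Oral serum inhibition titration. Six-week female BALB/c mice (20 g) gavaged with 100 mg/kg compound suspended in 0.5% carboxymethylcellulose. Isoniazid 10 mg/kg was the positive control and vehicle alone the negative control. Cardiac blood taken at 30, 60 and 120 min and serum separated. Serum two-fold serially diluted with 10^4 CFU M. tuberculosis H37Rv, incubated 7 days, read by MABA.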

Vero = test: Cytotoxicity against African green monkey Vero cells after 72 hrs by MABA; type: cell-based; details: Chlorocebus sabaeus
HFL1 = test: Cytotoxicity against HFL1 cells after 48 hrs by CellTiter96 AQueous one solution assay; type: cell-based; details: Homo sapiens, HFL1, 48 h
Summary of the method: (§2)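 Human cell cytotoxicity. QSG-7701 and HEK293 grown in DMEM; MRC-5 and HFL-1 grown in DMEM/F12. Both media carried 10% FBS with penicillin/streptomycin, 37°C, 5% CO2. Cells seeded at 5,000/well, incubated overnight, then exposed to compound for 48 h. CellTiter 96 AQueous One added for 1 h, absorbance read at 490 nm. IC50 is the mean of three independent experiments.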

[4] = Selectivity index, ratio of IC50 for human HEK293 cells to MIC=<90 for Mycobacterium tuberculosis H37Rv; type: toxicity; details: read-out: Selectivity Index
HEK293 = test: Cytotoxicity against human HEK293 cells after 48 hrs by CellTiter96 AQueous one solution assay; type: cell-based; details: HEK293, 48 h; summary of the method: as §2
MRC5 = test: Cytotoxicity against human MRC5 cells after 48 hrs by CellTiter96 AQueous one solution assay; type: cell-based; details: MRC5, 48 h; summary of the method: as §2
[5] = Selectivity index, ratio of IC50 for human QSG7701 cells to MIC=<90 for Mycobacterium tuberculosis H37Rv; type: toxicity; details: read-out: Selectivity Index
[6] = Selectivity index, ratio of IC50 for human HFL1 cells to MIC=<90 for Mycobacterium tuberculosis H37Rv; type: toxicity; details: read-out: Selectivity Index
[7] = Selectivity index, ratio of IC50 for human MRC5 cells to MIC=<90 for Mycobacterium tuberculosis H37Rv; type: toxicity; details: read-out: Selectivity Index
[8] = Cytotoxicity against human QSG7701 cells after 48 hrs by CellTiter96 AQueous one solution assay; type: cell-based; details: QSG7701, 48 h; summary of the method: as §2
[9] = Metabolic stability in human liver microsomes assessed as parent compound remaining at 10 uM after 60 mins in presence of NADPH; type: ADME, microsome; details: read-out: Stability
[10] = system: Mycobacterium tuberculosis; test: Antitubercular activity against Mycobacterium tuberculosis by microdilution method; type: functional
Summary of the method: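 Whole-cell MIC against M. tuberculosis strain H37Rv, measured by the microplate Alamar Blue assay (MABA) following a previously reported procedure; MIC values given in […].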

[11] = system: Mycobacterium tuberculosis; test: Antitubercular activity against Mycobacterium tuberculosis H37Rv infected in Balb/C mouse assessed as reduction in bacterial growth in mouse serum at 100 mg/kg, po administered via gavage after 30 mins dose by MABA; type: functional, organism-based; summary of the method: as §1

SMILES: COc1ccc2c(c1)oc(=O)c1c2oc2ccc3c(c21)CN(CC1CC1)CO3
- MIC=<90 [1]: 2 µg/mL

SMILES: CCOC(=O)c1c(-c2ccccc2)oc2ccc(O)c(CN3CCC(C)CC3)c12
- selectivity ratio [2]: 16
- Activity [3]: inactive
- MIC=<90 [1]: 2.5 µM
- IC50 (Vero): 16 µg/mL (≈ 40.7 µM)

SMILES: Cc1ccc2oc(=O)c3c(oc4ccc5c(c43)CN(CC3CC3)CO5)c2c1
- MIC=<90 [1]: 4 µg/mL

SMILES: O=C(Nc1ccccc1)c1c(-c2ccccc2)oc2ccc(O)c(CN3CCCCC3)c12
- MIC=<90 [1]: 8 µg/mL

SMILES: O=c1oc2ccccc2c2oc3ccc(O)cc3c12
- MIC=<90 [1]: > 64 µg/mL

SMILES: CCOC(=O)c1c(-c2ccc(OC)cc2)oc2ccc(O)c(CN3CCCCC3)c12
- MIC=<90 [1]: 16 µg/mL

SMILES: CCOC(=O)c1c(-c2ccccc2)oc2ccc3c(c12)CN(CCC(C)C)CO3
- MIC=<90 [1]: 4 µg/mL

SMILES: CCOC(=O)c1c(-c2ccccc2)oc2ccc(O)c(CN3CCN(C)CC3)c12
- MIC=<90 [1]: > 64 µg/mL

SMILES: O=C(NC1CC1)c1c(-c2ccccc2)oc2ccc(O)c(CN3CCCCC3)c12
- MIC=<90 [1]: 8 µg/mL

SMILES: CCOC(=O)c1c(-c2ccc(OC)cc2)oc2ccc3c(c12)CN(CC1CC1)CO3
- MIC=<90 [1]: 2 µg/mL

SMILES: O=c1oc2ccccc2c2oc3ccc4c(c3c12)CN(C1CCCCC1)CO4
- MIC=<90 [1]: 16 µg/mL

SMILES: CCOC(=O)c1c(-c2ccc(C)cc2)oc2ccc3c(c12)CN(CC1CC1)CO3
- MIC=<90 [1]: 4 µg/mL

SMILES: COc1ccc2oc(=O)c3c(oc4ccc(O)c(CN5CCCCC5)c43)c2c1
- MIC=<90 [1]: 4 µg/mL

SMILES: CCOC(=O)c1c(-c2ccccc2)oc2ccc3c(c12)CN(C1CCCC1)CO3
- MIC=<90 [1]: 2 µg/mL

SMILES: O=c1oc2cc(F)ccc2c2oc3ccc(O)c(CN4CCCCC4)c3c12
- selectivity ratio [2]: 8
- MIC=<90 [1]: 1 µg/mL
- IC50 (Vero): 8 µg/mL (≈ 21.8 µM)

SMILES: O=c1oc2ccccc2c2oc3ccc4c(c3c12)CN(CC1CC1)CO4
- MIC=<90 [1]: 2 µg/mL

SMILES: CCOC(=O)c1c(-c2cc(C)c(C)cc2OC)oc2ccc(O)c(CN3CCCCC3)c12
- MIC=<90 [1]: 4 µg/mL

SMILES: CCOC(=O)c1c(-c2ccccc2)oc2ccc(O)c(CN3CCOCC3)c12
- MIC=<90 [1]: > 64 µg/mL

SMILES: Cc1ccc2oc(=O)c3c(oc4ccc(O)c(CN5CCCCC5)c43)c2c1
- selectivity ratio [2]: 16
- MIC=<90 [1]: 0.5 µg/mL
- IC50 (Vero): 8 µg/mL (≈ 22 µM)

SMILES: CCOC(=O)c1c(-c2ccc(OC)cc2OC)oc2ccc(O)c(CN3CCCCC3)c12
- MIC=<90 [1]: 16 µg/mL

SMILES: O=C(NC12CC3CC(CC(C3)C1)C2)c1c(-c2ccccc2)oc2ccc(O)c(CN3CCCCC3)c12
- MIC=<90 [1]: > 64 µg/mL

SMILES: CCCN(CCC)Cc1c(O)ccc2oc(-c3ccccc3)c(C(=O)OCC)c12
- MIC=<90 [1]: 8 µg/mL

SMILES: COc1ccc2oc(=O)c3c(oc4ccc5c(c43)CN(CC3CC3)CO5)c2c1
- MIC=<90 [1]: 16 µg/mL

SMILES: CCOC(=O)c1c(-c2ccc(F)cc2)oc2ccc(O)c(CN3CCCCC3)c12
- selectivity ratio [2]: 32
- Activity [3]: inactive
- MIC=<90 [1]: 0.5 µg/mL
- IC50 (Vero): 16 µg/mL (≈ 40.3 µM)

SMILES: CCOC(=O)c1c(-c2ccc(F)cc2OC)oc2ccc(O)c(CN3CCCCC3)c12
- MIC=<90 [1]: 8 µg/mL

SMILES: CCOC(=O)c1c(-c2ccc(C(F)(F)F)cc2)oc2ccc(O)c(CN3CCCCC3)c12
- MIC=<90 [1]: 8 µg/mL

SMILES: CCOC(=O)c1c(-c2ccccc2)oc2ccc3c(c12)CN(C1CC1)CO3
- MIC=<90 [1]: 16 µg/mL

SMILES: CCOC(=O)c1c(-c2ccccc2)oc2ccc3c(c12)CN(CC1CC1)CO3
- selectivity ratio [2]: 8
- MIC=<90 [1]: 1 µg/mL
- IC50 (Vero): 8 µg/mL (≈ 21.2 µM)

SMILES: CCOC(=O)c1c(-c2ccccc2)oc2ccc(O)c(CN3CCC(CO)CC3)c12
- MIC=<90 [1]: 16 µg/mL

SMILES: CCOC(=O)c1c(-c2ccc(Br)cc2OC)oc2ccc(O)c(CN3CCCCC3)c12
- MIC=<90 [1]: > 64 µg/mL

SMILES: COc1ccc2c(c1)oc(=O)c1c2oc2ccc(O)c(CN3CCCCC3)c21
- IC50 (HFL1): 50.2 µg/mL (≈ 132 µM)
- selectivity ratio [2]: 16
- selectivity ratio [4]: > 100
- IC50 (HEK293): > 50 µg/mL
- IC50 (MRC5): > 50 µg/mL
- selectivity ratio [5]: > 100
- selectivity ratio [6]: > 100
- selectivity ratio [7]: > 100
- IC50 [8]: 38.8 µg/mL (≈ 102 µM)
- Activity [3]: Active
- MIC=<90 [1]: 0.25 µg/mL
- IC50 (Vero): 4 µg/mL (≈ 10.5 µM)
- remaining at 1 h, 10 µM [9]: 45.5%

SMILES: O=C(NCc1ccccc1)c1c(-c2ccccc2)oc2ccc(O)c(CN3CCCCC3)c12
- MIC=<90 [1]: 16 µg/mL

SMILES: Cc1cc2oc(=O)c3c(oc4ccc5c(c43)CN(CC3CC3)CO5)c2cc1C
- MIC=<90 [1]: 8 µg/mL

SMILES: O=c1oc2ccc(Cl)cc2c2oc3ccc4c(c3c12)CN(CC1CC1)CO4
- MIC=<90 [1]: 16 µg/mL

SMILES: CCOC(=O)c1c(-c2ccccc2)oc2ccc(O)cc12
- MIC=<90 [1]: > 64 µg/mL

SMILES: CCOC(=O)c1c(-c2ccccc2)oc2ccc(O)c(CN3CCCCC3)c12
- MIC=<90 [1]: 2 µg/mL

SMILES: O=c1oc2ccc(F)cc2c2oc3ccc4c(c3c12)CN(CC1CC1)CO4
- MIC=<90 [1]: 16 µg/mL

SMILES: CCNC(=O)c1c(-c2ccccc2)oc2ccc(O)c(CN3CCCCC3)c12
- MIC=<90 [1]: 4 µg/mL

SMILES: CCOC(=O)c1c(-c2cc(C)ccc2OC)oc2ccc3c(c12)CN(CC1CC1)CO3
- MIC=<90 [1]: 8 µg/mL

SMILES: O=c1oc2cc(Cl)c(Cl)cc2c2oc3ccc4c(c3c12)CN(CC1CC1)CO4
- MIC=<90 [1]: > 64 µg/mL

SMILES: O=C(O)c1c(-c2ccccc2)oc2ccc(O)c(CN3CCCCC3)c12
- MIC=<90 [1]: > 64 µg/mL

SMILES: O=c1oc2cc(Br)ccc2c2oc3ccc(O)c(CN4CCCCC4)c3c12
- selectivity ratio [2]: 8
- MIC=<90 [1]: 1 µg/mL
- IC50 (Vero): 8 µg/mL (≈ 18.7 µM)

SMILES: CCOC(=O)c1c(-c2ccccc2)oc2ccc(OC)c(CN3CCCCC3)c12
- MIC=<90 [1]: 16 µg/mL

SMILES: CCOC(=O)c1c(NC(=O)c2c(F)c(F)c(F)c(F)c2F)sc(C(N)=O)c1C
- MIC [10]: 0.5 µM (≈ 0.211 µg/mL)

SMILES: O=c1oc2ccc(Br)cc2c2oc3ccc4c(c3c12)CN(CC1CC1)CO4
- MIC=<90 [1]: 8 µg/mL

SMILES: CCOC(=O)c1c(-c2ccccc2)oc2ccc(O)c(CN3CCCC3)c12
- MIC=<90 [1]: 2 µg/mL

SMILES: O=c1oc2ccccc2c2oc3ccc4c(c3c12)CN(C1CCCC1)CO4
- selectivity ratio [2]: 1
- MIC=<90 [1]: 0.5 µg/mL
- IC50 (Vero): 0.5 µg/mL (≈ 1.38 µM)

SMILES: COC(=O)c1c(NC(=O)c2c(F)c(F)c(F)c(F)c2F)sc2c1CCCCC2
- MIC [10]: 1 µM (≈ 0.419 µg/mL)

SMILES: O=c1oc2ccccc2c2oc3ccc(O)c(CN4CCCCC4)c3c12
- IC50 (HFL1): > 50 µg/mL
- selectivity ratio [2]: 16 to 32
- selectivity ratio [4]: > 100
- IC50 (HEK293): > 50 µg/mL
- IC50 (MRC5): > 50 µg/mL
- selectivity ratio [5]: > 100
- selectivity ratio [6]: > 100
- Activity [11]: Active
- selectivity ratio [7]: > 100
- IC50 [8]: > 50 µg/mL
- Activity [3]: Active
- MIC=<90 [1]: 0.125 to 0.25 µg/mL
- IC50 (Vero): 4 µg/mL (≈ 11.4 µM)
- remaining at 1 h, 10 µM [9]: 14.5%
